Source: PubChem
T cell modulator = modulators of CD8 T cell-vesicle binding, primary screen, mouse 2C CD8+ T cells, flow cytometry; 2C CD8+ T cell-vesicle binding; stronger effect = lower value; response (vesicle binding), % at 7 µM; 330,000 tested, 0.068% active; AID 2052, 2009;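 active = response, share of CD8 T cells binding vesicles, and their 90th percentile fluorescence all below set limits, cut at about 80% in these data, passing the limit was not always enough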;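 note: values below 100% mean blocked vesicle binding to the CD8+ T cells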
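Assay system: 2C TCR transgenic mouse naive CD8+ T cells, MACS-purified | Read-out: CD8+ gate FL2 mean fluorescence as % of same-row positive control | Signal: High-throughput flow cytometry with anti-B7-1 and anti-CD8 staining | Timing: Binding step 1.5 h, 37 °C, antibody labelling 20 min, ice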
LANA-H2B inh = blockers of LANA interaction with H2A/H2B – biochemical, FP readout, HTS, primary screen; Protein LANA1 (Human herpesvirus 8 type P (isolate GK18)), Q9QR71; cell-free LANA-H2A/H2B peptide, fluorescence polarization; inhibition, % (concentration not given with the values); 320,000 tested, 0.6% active; AID 2629, 2010; in the data active = inhibition mostly above about 10%, no sharp cut-off; inactive = mostly below about 6.7%
Target sequence (Q9QR71 whole entry, looked up): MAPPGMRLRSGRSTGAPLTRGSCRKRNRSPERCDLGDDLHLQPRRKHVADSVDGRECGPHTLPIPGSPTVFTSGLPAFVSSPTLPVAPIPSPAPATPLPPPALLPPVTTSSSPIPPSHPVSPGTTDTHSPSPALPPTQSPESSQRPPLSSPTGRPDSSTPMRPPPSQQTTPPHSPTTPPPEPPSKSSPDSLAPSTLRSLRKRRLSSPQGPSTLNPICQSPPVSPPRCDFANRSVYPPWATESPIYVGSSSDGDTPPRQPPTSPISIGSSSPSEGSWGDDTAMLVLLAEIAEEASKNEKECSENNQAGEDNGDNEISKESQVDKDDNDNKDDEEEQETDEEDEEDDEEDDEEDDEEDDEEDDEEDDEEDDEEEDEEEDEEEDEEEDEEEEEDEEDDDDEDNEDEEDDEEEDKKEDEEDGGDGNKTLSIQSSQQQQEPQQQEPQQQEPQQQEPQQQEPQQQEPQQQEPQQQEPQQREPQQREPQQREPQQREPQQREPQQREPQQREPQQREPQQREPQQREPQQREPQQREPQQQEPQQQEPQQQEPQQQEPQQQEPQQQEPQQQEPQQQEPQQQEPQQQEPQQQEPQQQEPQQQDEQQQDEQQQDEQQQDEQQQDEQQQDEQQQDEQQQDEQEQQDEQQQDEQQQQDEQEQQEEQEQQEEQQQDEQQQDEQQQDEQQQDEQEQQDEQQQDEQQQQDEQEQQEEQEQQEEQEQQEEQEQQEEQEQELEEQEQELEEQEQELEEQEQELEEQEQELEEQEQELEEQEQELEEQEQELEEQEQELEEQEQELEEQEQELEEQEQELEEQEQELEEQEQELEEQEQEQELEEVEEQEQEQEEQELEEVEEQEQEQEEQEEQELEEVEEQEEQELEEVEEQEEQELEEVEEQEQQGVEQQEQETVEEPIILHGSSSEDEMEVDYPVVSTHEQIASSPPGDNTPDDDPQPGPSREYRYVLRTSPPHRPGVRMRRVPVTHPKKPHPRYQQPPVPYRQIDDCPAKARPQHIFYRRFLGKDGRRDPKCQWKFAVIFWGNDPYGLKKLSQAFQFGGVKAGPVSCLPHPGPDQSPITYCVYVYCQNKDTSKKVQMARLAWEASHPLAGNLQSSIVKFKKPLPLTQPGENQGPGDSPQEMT
HDAC3 inhib = HDAC3 deacetylase inhibitors, primary screen, biochemical, fluorescence, cell-free homogeneous; recombinant HDAC3, fluorogenic peptide/trypsin coupled; inhibition, % at 8.3 µM; 320,000 tested, 0.15% active; in the data active = inhibition above about 26%, passing the limit was not always enough; inconclusive = no clear call, values can overlap the other calls
Pemphigus Ab inh = inhibitors of pemphigus antibody binding to DSG3, primary screen, biochemical, bead-based, flow cytometry, scFv-GFP. DSG3-coupled beads, scFv-anti-DSG3-GFP binding; stronger effect = lower value. binding (percent of control), % at 10 µM. 310,000 tested, 0.48% active. AID 588358, 2011;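 active = binding more than 3 SD below its plate's average and above zero; inconclusive = below that plate limit but binding exactly zero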;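 note: hits lower antibody fragment binding to DSG3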
Arrestin-AP2 inh = inhibitors of beta-arrestin/AP2 binding, primary screen, biochemical, GPCR trafficking, flow cytometry; inhibition, % at 10 µM; beta-arrestin 1 C-terminal peptide binding to AP2 beta2-adaptin appendage (human); AID 504490, 2011; FITC-arrestin peptide / GST-AP2 beads; AP2 beta2 appendage carries R879A mutation; 340,000 tested, 0.31% active;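 active = inhibition above a set limit, near 3 SD of compounds lacking own fluorescence, cut at about 54% in these data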
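System: GST-AP2 R879A glutathione beads. Medium: PBS with 0.05% Tween 20 and 0.1% BSA. Also added: FITC-arrestin peptide, 50 nM. Incubation: 12 min plus 1 h, RT. Measured by: high-throughput flow cytometry of beads, ex 488, em 535 nm. Evaluation: percent drop in bead-associated FITC signal.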
Each line names hits and unclear results; the compound was inactive in the other large screens. In the library only some 1.5% were active in any assay of this set; here they are far more common.

Cc1ccccc1CS(=O)(=O)c1nnc([C@H](Cc2ccccc2)NC(=O)OC(C)(C)C)o1	HDAC3 inhib 46
OCCCc1nc2n(n1)C(c1ccccc1)C=C(c1ccc(F)cc1)N2 (stereo not drawn)	none
Cc1nc(SCC(=O)N2CCNC2=O)c2ccccc2n1	LANA-H2B inh 21.0
Cc1c(N)cccc1[N+](=O)[O-]	none
CC(Sc1ncccn1)C(=O)NC1(C#N)CCCCC1 (stereo not drawn)	LANA-H2B inh 18.0
CC(=O)c1ccc(NC(=O)CSc2ccc(-c3ccc4c(c3)OCO4)nn2)cc1	none
C[C@H](NC(=O)c1nc[nH]c1C(=O)N[C@@H](Cc1ccccc1)C(=O)OC(C)(C)C)c1ccccc1	HDAC3 inhib 28.1
COc1ccccc1C(=O)CC(=O)c1ccccc1	LANA-H2B inh 17
COc1ccccc1C(=O)NCCC(=O)N1CCN(C(=O)c2ccco2)CC1	none (no result: T cell modulator, LANA-H2B inh, HDAC3 inhib)
CCCC1CC(C)(/C(C)=N\NC(N)=S)OC1=O (stereo not drawn)	Arrestin-AP2 inh 56
CCC(C)N1CCC(Oc2ccc(C(=O)NCc3ccccn3)cc2)CC1 (stereo not drawn)	LANA-H2B inh 175
COc1ccc(S(=O)(=O)Nc2cc3c4c(c2)C(C)C(=O)N4CCC3)cc1OC (stereo not drawn)	none
Cc1ccccc1NS(=O)(=O)c1ccc(C(=O)NCC(c2ccco2)N(C)C)cc1 (stereo not drawn)	LANA-H2B inh 20
COc1cccc2c(=O)n(CC(=O)Nc3ccccc3)ccc12	none
NC(N)=N/N=C(\N=Nc1ccccc1)c1ccc(Cl)cc1	none (no result: T cell modulator, LANA-H2B inh, HDAC3 inhib)
CN(C)CCN1C(=O)C2C(C(=O)Nc3cc(Cl)cc(Cl)c3)C3C=CC2(O3)C1C(=O)NC1CCCCC1 (stereo not drawn)	none
CC1CC(C)CN(c2ncc3c(n2)CC(c2ccccc2)CC3=O)C1 (stereo not drawn)	Pemphigus Ab inh 71.5
O=C(COC(=O)Cc1cccc(C(F)(F)F)c1)Nc1ccc2c(c1)OCCO2	LANA-H2B inh 146
O=C(Oc1ccc([N+](=O)[O-])cc1)c1cccnc1	HDAC3 inhib 32
O=C(CN(c1ccc(Cl)cc1)S(=O)(=O)c1ccc(Cl)c([N+](=O)[O-])c1)NCCc1ccccc1	none
COc1ccccc1C(CNC(=O)c1cc(S(=O)(=O)N2CCOCC2)ccc1C)N1CCCC1 (stereo not drawn)	none
CCOC(=O)/C=C1/SCC(=O)N1CC(=O)c1ccc[nH]1	none (no result: T cell modulator, LANA-H2B inh, HDAC3 inhib)
O=C(Cn1nnc(-c2ccc(N3CCOCC3)cc2)n1)OC1CCCCC1	Pemphigus Ab inh 60
Cc1noc(C)c1COc1ccccc1C(=O)NC(C)c1ccc(F)cc1 (stereo not drawn)	none (no result: T cell modulator, LANA-H2B inh, HDAC3 inhib)
CC(OC(=O)c1cccc(-n2cnnn2)c1)C(=O)Nc1ccc(F)cc1 (stereo not drawn)	none
O=C(c1cnn2c(C(F)F)cc(-c3ccccc3)nc12)N1CCc2ccccc2C1	none
CN(C)c1ccc(N=Cc2nc(-c3ccccc3)oc2OC(=O)c2cccc(Cl)c2)cc1	none
O=C(O)CSCCC(=O)Nc1ccc(F)cc1	LANA-H2B inh 27.8
CN1CCN(C2=C(Cl)C(=O)C(c3cnc(N4CCCCC4)s3)=C(Cl)C2=O)CC1	Arrestin-AP2 inh 107.0
COc1ccc(C2c3c(n[nH]c3C)CC(C)(O)C2C(C)=O)cc1OC (stereo not drawn)	LANA-H2B inh 10 (no result: Pemphigus Ab inh)
COCCn1c(C)cc(C(=O)COc2ccc(N(C)S(=O)(=O)c3ccc(C)cc3)cc2)c1C	none
COc1ccc(S(=O)(=O)N2CCC(C(=O)NCCC3=CCCCC3)CC2)cc1C	LANA-H2B inh 34
NC(=O)c1ccc(NC(=O)COC(=O)CCN2C(=O)c3ccccc3C2=O)cc1	none
CC(C)(C)OC(=O)C[C@@H]1C/C=C\C[C@H](CC(=O)N[C@H](CO)Cc2ccccc2)C(=O)N[C@H](Cc2ccccc2)COC1=O	none
CCCCN(CCCC)C(=O)c1cc(Cl)ccc1[N+](=O)[O-]	Pemphigus Ab inh -27
C=CCC[C@H](Cc1ccc(F)cc1)C(=O)OC[C@H](Cc1c[nH]c2ccccc12)NC(=O)[C@@H](CC=C)CC(=O)NCCO	HDAC3 inhib 31
O=C(c1ccccc1)N1CCN(Cc2ccccc2)CC1	none
O=C(Nc1nc2c(Br)cccc2s1)C1CC1	HDAC3 inhib 46
CC(=O)Oc1c(-c2ccc(Br)o2)oc2ccccc2c1=O	none
O=C(CN(Cc1ccccc1)S(=O)(=O)c1ccc(Br)cc1)NCC1CCCO1 (stereo not drawn)	none
Cc1ccc(NC(=O)COC(=O)CCC(=O)c2cccs2)c(C)c1	Pemphigus Ab inh 91
Cc1ccn2c(=O)nc(SCc3cccc(C(F)(F)F)c3)nc2c1	none
COc1ccc(NC(=O)c2ccc3c(c2)C(=O)N(Cc2cccnc2)C3=O)cc1	Pemphigus Ab inh 70.1
O=c1c2c3nc4ccccc4nc3n(-c3ccc4c(c3)OCCO4)c2ncn1C1CCCC1	Pemphigus Ab inh 66.5
Cc1ccc(NC(=O)c2cc(S(=O)(=O)N3CCOCC3)cn2C)cc1Cl	none
CC(Oc1cccc(Br)c1)C(=O)NNC(=O)CCNC(=O)c1ccccc1Cl (stereo not drawn)	none
OCCCCNCc1cc(Br)ccc1OCc1ccccc1F	T cell modulator 26.8
COc1ccc(OC)c(/C=C2\N=C(c3ccccc3)OC2=O)c1	LANA-H2B inh 42
COc1ccc(C(=O)NCCCn2ccnc2)cc1[N+](=O)[O-]	none
COc1cccc(-c2nc(CS(=O)CC(=O)NC3CCCCC3)c(C)o2)c1 (stereo not drawn)	Pemphigus Ab inh 55
NC1=NN=C(c2ccc3c(c2)OCCO3)CS1	HDAC3 inhib 49.5
N#CC1(NC(=O)COC(=O)/C=C/c2ccc3ccccc3n2)CCCCC1	none (no result: Pemphigus Ab inh)
O=C(CSc1nc2[nH]ncc2c(=O)n1-c1ccccc1)c1ccc2c(c1)OCCO2	none
CC1(C)CC(=O)C(C(C#Cc2ccccc2)C2=C(O)CC(C)(C)CC2=O)=C(O)C1	LANA-H2B inh 17
COc1ccccc1C(=O)NNC(=O)c1ccccc1	none
CCOc1ccc(NC(=O)c2ccc(CNc3c(NC4CCCCC4)c(=O)c3=O)cc2)cc1	none (no result: LANA-H2B inh, HDAC3 inhib)
O=C(NNC(=O)c1ccccc1Cl)c1ccc(-n2cncn2)c([N+](=O)[O-])c1	none (no result: Pemphigus Ab inh)
COc1ccc(CN2C(=O)C(C)Nc3ncnc(N4CCN(c5ccccn5)CC4)c32)cc1 (stereo not drawn)	T cell modulator 0.0
Cc1ccccc1NC(=O)Cc1nnc(SCC(=O)NC2CCCC2)n1C	Pemphigus Ab inh 88
CCOC(=O)N1CCN(C(=S)NC(=O)/C=C/c2ccc(C)cc2)CC1	none (no result: Pemphigus Ab inh)
Cc1ccc(S(=O)(=O)N2CCOCC2)cc1NC(=O)COC(=O)c1ccc(Br)o1	none (no result: T cell modulator, LANA-H2B inh, HDAC3 inhib)
Cc1cccc(C(=O)n2cnnc2N)c1	HDAC3 inhib 44
CCOC(=O)c1c(N)nn(C(=O)c2ccccc2F)c1-c1ccc(OC)cc1	none (no result: Pemphigus Ab inh)
